Assay [1] relates to P388. As to the kind of experiment: Compound was evaluated in vivo for antitumor activity against P388 leukemia; i denotes Inactive. It is filed as functional, organism-based. The conditions noted are these: Mus musculus. In a few lines:
(§1)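 Mice given 10^6 P388 leukemia cells intraperitoneally, then drug intraperitoneally in 0.1 mL 30% v/v ethanol-water on days 1, 5 and 9. D50 (mg/kg per day giving 50% ILS) read from dose-response graph. ILS at optimal dose versus untreated controls. Long-term survival counted at 30 days.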

For another assay, the system named is HCT-8. Put plainly: In vitro for cytotoxicity against human colon tumor cells (HCT-8) in culture. It is filed as functional, cell-based.
In assay [2] the test system is P388. As to the kind of experiment: In vivo for antitumor activity against P388 leukemia. It is filed as functional, Mus musculus. In a few lines: as §1
In assay [3] the test system is P388. Put plainly: Evaluated in vivo for antitumor activity against P388 leukemia; g denotes ILS of 50% could not be reached at any dose level. It is filed as functional, organism-based. The conditions noted are these: Mus musculus. In a few lines:
as §1

A further assay concerns poly[d(A-T)]. Put plainly: Binding constant relative to amsacrine (Δlog K) for DNA binding by ethidium bromide displacement. The conditions noted are these: Bos taurus.
The test system of a further assay is L1210. Put plainly: In vitro for cytotoxicity against murine leukemia cells (L1210). It is filed as functional, cell-based. Conditions: Mus musculus.
For assay [4], the system named is P388. As to the kind of experiment: In vivo for antitumor activity against P388 leukemia. It is filed as functional, Mus musculus. In a few lines:
as §1

The subject of assay [5] is Lewis lung carcinoma cell line. Put plainly: In vivo for antitumor activity against Lewis lung carcinoma. It counts as functional, Mus musculus. In a few lines: (§2)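 Mice inoculated intravenously with 10^6 Lewis lung carcinoma cells, then drug intraperitoneally in 0.1 mL 30% v/v ethanol-water on days 5, 9 and 13. D50 (mg/kg per day for 50% ILS) taken from dose-response graph. ILS at optimal dose versus untreated tumor-bearing controls. Survivors counted at 40 days.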

Assay [6] deals with Lewis lung carcinoma cell line. Put plainly: Evaluated in vivo for antitumor activity against Lewis lung carcinoma; i denotes Inactive. Conditions: Mus musculus. It counts as functional, organism-based. In a few lines:
as §2

In assay [7] the test system is Lewis lung carcinoma cell line. As to the kind of experiment: Evaluated in vivo for antitumor activity against Lewis lung carcinoma; g denotes ILS of 50% could not be reached at any dose level. It counts as functional, organism-based. The conditions noted are these: Mus musculus. In a few lines: as §2

Molecules are shown by their SMILES. The source made the active and inactive calls. The rule behind the calls is not given here.

By IC50 is commonly meant the concentration that inhibits the measured activity by half. High values mean weaker potency, low ones greater potency. For the compound `CNc1cc(NS(C)(=O)=O)ccc1Nc1c2ccccc2nc2c(C)ccc(C)c12`, in the assay on P388 [1], the ILSmax result is “inactive”. Moreover, the IC50 with HCT-8 was 2100 nM; with L1210, 1700 nM. In the assay on P388 [2], this compound registered an OD of 65 mg/kg. The D50 result in the assay with P388 [3] is listed as “ILS of 50% could not be reached”. Moreover, the Δlog K with poly[d(A-T)] was determined as 6.18.

On to `CNC(=O)c1ccc(Cl)c2c(Nc3ccc(NS(C)(=O)=O)cc3NC)c3ccccc3nc12`, for which the half-inhibitory concentration (IC50) with HCT-8 was 4800 nM; in the assay with L1210, above 1600 nM. In the assay with P388 [4], the ILSmax is given as 38%. This compound also gave an OD with P388 [2] of 150 mg/kg. Further, the D50 result with P388 [3] was “ILS of 50% could not be reached”. Moreover, the Δlog K in the assay on poly[d(A-T)] was 6.75.

Consider `CNc1cc(NS(C)(=O)=O)ccc1Nc1c2ccccc2nc2ccc(OC)cc12`, for which the OD came out at 150 mg/kg in [5] and 100 mg/kg in the assay with P388 [2]. In addition, the ILSmax result in assay [6] is “inactive”. The IC50 with HCT-8 worked out at 1900 nM; in the assay with L1210, 1200 nM. The ILSmax in the assay with P388 [4] came to 25%. The D50 result (in the assay on P388 [3]; in assay [7]) was “ILS of 50% could not be reached” in each case. In the assay on poly[d(A-T)], this compound had a Δlog K of 5.8.

Turning to `CNc1cc(NS(C)(=O)=O)ccc1Nc1c2ccccc2nc2c(Br)cccc12`, the OD (in [5]; in the assay on P388 [2]) was 100 mg/kg each time. The ILSmax result in assay [6] is “inactive”. The IC50 in the assay with HCT-8 came to 1800 nM; with L1210, 190 nM. The ILSmax with P388 [4] came out at 35%. Besides, the D50 entry (with P388 [3]; in [7]) was “ILS of 50% could not be reached” in each case. Moreover, in the assay on poly[d(A-T)], the Δlog K is 6.37.

With `CNc1cc(NS(C)(=O)=O)ccc1Nc1c2ccccc2nc2cc(I)ccc12`, the OD in assay [5] was 30 mg/kg; in the assay on P388 [2], 45 mg/kg. Further, the ILS max result in [6] was “inactive”. In addition, the IC50 in the assay with HCT-8 came to 79 nM; with L1210, 29 nM. The D50 is 10 mg/kg in the assay with P388 [4] and “ILS of 50% could not be reached” in assay [7]. The compound also displayed an ILSmax with P388 [4] of 70%. The compound also displayed a Δlog K with poly[d(A-T)] of 6.42.

With `CNc1cc(NS(C)(=O)=O)ccc1Nc1c2ccccc2nc2ccc(Cl)cc12`, the OD in [5] turned out to be 150 mg/kg; in the assay with P388 [2], 100 mg/kg. Also, the ILSmax entry (in assay [6]; with P388 [1]) was “inactive” throughout. The figures for the IC50 in the assay on HCT-8 and in the assay with L1210 were 2500 nM and above 1600 nM, respectively. Further, the D50 result (in the assay on P388 [3]; in assay [7]) was “ILS of 50% could not be reached” in each case.

These data come from ChEMBL document CHEMBL1123442 (J Med Chem, 1986).
